Assay results from ChEMBL document CHEMBL2380226, “Novel dual cyclooxygenase and lipoxygenase inhibitors targeting hyaluronan-CD44v6 pathway and inducing cytotoxicity in colon cancer cells” (Bioorg Med Chem, 2013).
Activity calls are given as the source filed them. The rule behind the calls is not given here.

System: not listed separately
Assay: Inhibition of hyaluronan-induced CD44 antigen variant exon 6 activity in human HT-29 cells expressing Has2 assessed as decrease in cell survival after 18 hrs by MTS assay
Assay type: cell-based
Details: HT-29, 18 h
Outline: (§1)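 Cells were harvested, counted and seeded at 20 × 10^3 per well. After 18 h the medium was replaced with medium containing the agents. MTS/PMS reagent was freshly prepared at 2/0.92 mg/mL in DPBS and added in excess, then incubated at 5% CO2. Absorbance was read at 490 nm at 90 min, and cell-free blank absorbance was subtracted. IC50 is the concentration giving 50% inhibition of proliferation, reported as mean ± S.D. (three replicates of 4 independent analyses).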

With CC(C)(C)C1=CC(=NNC(=O)c2ccccc2)C=C(C(C)(C)C)C1=O as the compound, how does the IC50 read?
Its IC50 is 38.5 µM.

System: HT-29
Assay: Inhibition of hyaluronan-induced CD44 antigen variant exon 6 activity in human HT29 cells assessed as decrease in COX-2 expression at 10 uM
Assay type: cell-based
Details: not given

For CC(C)(C)C1=CC(=NNC(=O)c2ccccc2)C=C(C(C)(C)C)C1=O, which inhibition is on record?
Its inhibition is “Active”.

System: not listed separately
Assay: Inhibition of hyaluronan-induced CD44 antigen variant exon 6 activity in human HCA-7 cells expressing Has2 assessed as decrease in cell survival after 18 hrs by MTS assay
Assay type: cell-based
Details: HCA-7, 18 h
Outline: as §1

Which IC50 does the source give for CC(C)(C)C1=CC(=NNC(=O)c2ccccc2)C=C(C(C)(C)C)C1=O here?
Its IC50 is 26.4 µM.

System: not listed separately
Assay: Cytotoxicity against human HCA-7 cells assessed as decrease in cell survival after 18 hrs by MTS assay
Assay type: functional, cell-based
Details: HCA-7, 18 h
Outline: as §1

Which IC50 does the source give for CC(C)(C)C1=CC(=NNC(=O)c2ccccc2)C=C(C(C)(C)C)C1=O here?
The IC50 was 12.5 µM.

System: HT-29
Assay: Inhibition of hyaluronan-induced CD44 antigen variant exon 6 activity in human HT29 cells assessed as decrease in 5-LOX expression at 10 uM
Assay type: cell-based
Details: not given

With CC(C)(C)C1=CC(=NNC(=O)c2ccccc2)C=C(C(C)(C)C)C1=O as the compound, how does the inhibition read?
Its inhibition is “Active”.

Target: T1, Prostaglandin G/H synthase 2 (Ovis aries, UniProt P79208)
T1 sequence (P79208 whole entry): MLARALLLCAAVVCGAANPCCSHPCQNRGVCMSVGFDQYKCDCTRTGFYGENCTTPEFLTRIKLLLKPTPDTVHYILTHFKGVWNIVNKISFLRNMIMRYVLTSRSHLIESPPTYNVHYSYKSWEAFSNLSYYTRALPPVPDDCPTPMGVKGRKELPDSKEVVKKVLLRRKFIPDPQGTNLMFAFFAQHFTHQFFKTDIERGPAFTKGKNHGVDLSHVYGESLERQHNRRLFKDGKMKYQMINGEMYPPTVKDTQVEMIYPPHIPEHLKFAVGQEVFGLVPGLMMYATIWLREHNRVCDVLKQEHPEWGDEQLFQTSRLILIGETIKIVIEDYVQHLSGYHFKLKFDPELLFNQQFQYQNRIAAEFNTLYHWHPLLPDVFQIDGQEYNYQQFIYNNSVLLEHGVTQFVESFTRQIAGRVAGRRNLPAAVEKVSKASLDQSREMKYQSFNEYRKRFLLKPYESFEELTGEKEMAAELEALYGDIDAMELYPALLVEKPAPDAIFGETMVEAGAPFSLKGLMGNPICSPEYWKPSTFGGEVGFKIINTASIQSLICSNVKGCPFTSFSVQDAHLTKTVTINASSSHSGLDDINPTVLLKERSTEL
Assay: Inhibition of sheep placental COX-2 using arachidonic acid as substrate assessed as production of PGF2alpha by enzyme immunoassay in presence of stannous chloride
Details: not given
Outline: (§2)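 PGH2 formed by the enzyme is reduced with stannous chloride to PGF, which is quantified by competitive EIA. PGs compete with a PG-acetylcholinesterase tracer for PG antiserum, and the complex is captured on an anti-rabbit antibody-coated well. Ellman's reagent is developed and absorbance is read at 405 nm. Percent inhibition is taken against control incubations, and IC50 comes from the concentration-inhibition curve.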

For CC(C)(C)C1=CC(=NNC(=O)c2ccccc2)C=C(C(C)(C)C)C1=O, which IC50 is on record?
The IC50 was 9.5 µM.

For CC(C)(C)c1cc(/C=C2\SC(N)=NC2=O)cc(C(C)(C)C)c1O [DARBUFELONE], which IC50 is on record?
The IC50 was 0.48 µM.

System: not listed separately
Assay: Cytotoxicity against mouse APC10.1 cells assessed as decrease in cell survival after 18 hrs by MTS assay
Assay type: functional, cell-based
Details: not given
Outline: as §1

Which IC50 does the source give for CC(C)(C)C1=CC(=NNC(=O)c2ccccc2)C=C(C(C)(C)C)C1=O here?
The IC50 was 20 µM.

System: HT-29
Assay: Cytotoxicity against human HT-29 cells assessed as growth inhibition after 18 hrs by MTS assay
Assay type: functional, cell-based
Details: not given
Outline: as §1

Which “growth inhibition (GI)” value does the source give for CC(C)(C)C1=CC(=NNC(=O)c2ccccc2)C=C(C(C)(C)C)C1=O here?
The value was “Dose-dependent effect”.

System: not listed separately
Assay: Inhibition of hyaluronan-induced CD44 antigen variant exon 6 activity in mouse APC10.1 cells expressing Has2 assessed as decrease in cell survival after 18 hrs by MTS assay
Assay type: cell-based
Details: not given
Outline: as §1

With CC(C)(C)C1=CC(=NNC(=O)c2ccccc2)C=C(C(C)(C)C)C1=O as the compound, how does the IC50 read?
The IC50 was 31 µM.

Organism: Mus musculus
Assay: Inhibition of hyaluronan-induced CD44 antigen variant exon 6 activity in mouse APC10.1 cells assessed as cell growth inhibition after 18 hrs by MTS assay
Assay type: cell-based
Details: not given
Outline: as §1

Which “growth inhibition (GI)” value does the source give for CC(C)(C)C1=CC(=NNC(=O)c2ccccc2)C=C(C(C)(C)C)C1=O here?
The value was “Dose-dependent effect”.

System: HCA-7
Assay: Cytotoxicity against human HCA-7 cells assessed as growth inhibition after 18 hrs by MTS assay
Assay type: functional, cell-based
Details: not given
Outline: as §1

For CC(C)(C)C1=CC(=NNC(=O)c2ccccc2)C=C(C(C)(C)C)C1=O, which “growth inhibition (GI)” value is on record?
Its value is “Dose-dependent effect”.

Target: not listed separately
Assay: Inhibition of potato 5-LOX using arachidonic acid as substrate assessed as production of hydroperoxides after 5 mins […]
Design: species or system Solanum tuberosum
Details: not given
Outline: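 Potato 5-LOX was tested with a commercial lipoxygenase screening kit that measures hydroperoxides. Compounds were dissolved in minimal DMSO and diluted in the supplied buffer. The reaction was started with arachidonic acid and shaken for 5 min. Chromogen was added, shaken for 5 min, and absorbance read at 500 nm. Percent inhibition was taken against control, and IC50 was derived from the concentration-inhibition curve from duplicate determinations.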

For CC(C)(C)c1cc(/C=C2\SC(=N)NC2=O)cc(C(C)(C)C)c1O [DARBUFELONE], which IC50 is on record?
The IC50 was 0.77 µM.

With CC(C)(C)C1=CC(=NNC(=O)c2ccccc2)C=C(C(C)(C)C)C1=O as the compound, how does the IC50 read?
The IC50 was 5.1 µM.

Target: T2, Prostaglandin G/H synthase 1 (Ovis aries, UniProt P05979)
T2 sequence (P05979 whole entry): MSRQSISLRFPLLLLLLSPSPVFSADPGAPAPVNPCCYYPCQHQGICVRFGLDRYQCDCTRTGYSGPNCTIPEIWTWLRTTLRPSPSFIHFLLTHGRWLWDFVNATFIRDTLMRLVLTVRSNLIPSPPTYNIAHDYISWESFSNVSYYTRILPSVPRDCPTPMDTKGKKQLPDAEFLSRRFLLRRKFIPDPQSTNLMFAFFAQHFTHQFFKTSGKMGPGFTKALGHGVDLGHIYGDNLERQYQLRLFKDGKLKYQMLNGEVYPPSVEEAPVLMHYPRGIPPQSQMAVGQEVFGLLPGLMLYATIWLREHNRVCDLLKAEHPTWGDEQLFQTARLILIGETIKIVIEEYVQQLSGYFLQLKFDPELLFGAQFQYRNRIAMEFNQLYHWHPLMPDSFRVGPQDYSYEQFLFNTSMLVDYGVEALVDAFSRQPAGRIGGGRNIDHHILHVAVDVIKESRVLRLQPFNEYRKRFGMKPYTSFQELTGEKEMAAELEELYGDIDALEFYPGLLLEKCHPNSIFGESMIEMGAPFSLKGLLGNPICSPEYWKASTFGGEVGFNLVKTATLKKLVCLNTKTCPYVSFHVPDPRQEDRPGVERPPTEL
Assay: Inhibition of ram seminal vesicle COX-1 using arachidonic acid as substrate assessed as production of PGF2alpha by enzyme immunoassay in presence of stannous chloride
Details: not given
Outline: as §2

With CC(C)(C)C1=CC(=NNC(=O)c2ccccc2)C=C(C(C)(C)C)C1=O as the compound, how does the IC50 read?
The IC50 was 14 µM.

Which IC50 does the source give for CC(C)(C)c1cc(/C=C2\SC(N)=NC2=O)cc(C(C)(C)C)c1O [DARBUFELONE] here?
The IC50 was 35 µM.

Organism: Ovis aries
Assay: Selectivity ratio of IC50 for sheep placental COX-2 to IC50 for ram seminal vesicle COX-1
Assay type: tissue-based
Details: not given

Which Ratio IC50 does the source give for CC(C)(C)c1cc(/C=C2\SC(=N)NC2=O)cc(C(C)(C)C)c1O [DARBUFELONE] here?
Its Ratio IC50 is 0.014.

For CC(C)(C)C1=CC(=NNC(=O)c2ccccc2)C=C(C(C)(C)C)C1=O, which Ratio IC50 is on record?
Its Ratio IC50 is 0.68.

System: HT-29
Assay: Cytotoxicity against human HT-29 cells assessed as decrease in cell survival after 18 hrs by MTS assay
Assay type: functional, cell-based
Details: HT-29, 18 h
Outline: as §1

With CC(C)(C)C1=CC(=NNC(=O)c2ccccc2)C=C(C(C)(C)C)C1=O as the compound, how does the IC50 read?
The IC50 was 15 µM.
